Data published in PMC7357868 (ACS chemical biology, 2019).

How the values were obtained:
[1] = biological target: T1, hpol κ (Homo sapiens, UniProt Q9UBT6); assay: TAMRA strand-displacement fluorescence assay of DNA polymerase activity; type: biochemical
T1 sequence (Q9UBT6 19-526): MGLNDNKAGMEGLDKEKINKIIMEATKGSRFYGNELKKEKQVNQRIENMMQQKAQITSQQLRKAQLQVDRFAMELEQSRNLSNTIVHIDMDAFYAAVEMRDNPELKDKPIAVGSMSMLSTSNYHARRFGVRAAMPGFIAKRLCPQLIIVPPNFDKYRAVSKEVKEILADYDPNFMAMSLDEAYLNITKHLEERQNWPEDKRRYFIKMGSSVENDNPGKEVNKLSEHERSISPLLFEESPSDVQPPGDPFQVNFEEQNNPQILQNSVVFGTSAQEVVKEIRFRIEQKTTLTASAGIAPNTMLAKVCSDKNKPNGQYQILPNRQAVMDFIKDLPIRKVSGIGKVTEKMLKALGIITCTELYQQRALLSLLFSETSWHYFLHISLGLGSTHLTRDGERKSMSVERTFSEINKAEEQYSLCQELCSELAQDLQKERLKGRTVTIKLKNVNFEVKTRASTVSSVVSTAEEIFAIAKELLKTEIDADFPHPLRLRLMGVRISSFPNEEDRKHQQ

[2] = biological target: T2, pol Dpo1 (Saccharolobus solfataricus, UniProt P26811); assay: TAMRA strand-displacement selectivity assay, B-family pol; type: biochemical, Sulfolobus solfataricus; conditions: 10 μM IAG-10, 25 nM Dpo1
T2 sequence (P26811 1-882): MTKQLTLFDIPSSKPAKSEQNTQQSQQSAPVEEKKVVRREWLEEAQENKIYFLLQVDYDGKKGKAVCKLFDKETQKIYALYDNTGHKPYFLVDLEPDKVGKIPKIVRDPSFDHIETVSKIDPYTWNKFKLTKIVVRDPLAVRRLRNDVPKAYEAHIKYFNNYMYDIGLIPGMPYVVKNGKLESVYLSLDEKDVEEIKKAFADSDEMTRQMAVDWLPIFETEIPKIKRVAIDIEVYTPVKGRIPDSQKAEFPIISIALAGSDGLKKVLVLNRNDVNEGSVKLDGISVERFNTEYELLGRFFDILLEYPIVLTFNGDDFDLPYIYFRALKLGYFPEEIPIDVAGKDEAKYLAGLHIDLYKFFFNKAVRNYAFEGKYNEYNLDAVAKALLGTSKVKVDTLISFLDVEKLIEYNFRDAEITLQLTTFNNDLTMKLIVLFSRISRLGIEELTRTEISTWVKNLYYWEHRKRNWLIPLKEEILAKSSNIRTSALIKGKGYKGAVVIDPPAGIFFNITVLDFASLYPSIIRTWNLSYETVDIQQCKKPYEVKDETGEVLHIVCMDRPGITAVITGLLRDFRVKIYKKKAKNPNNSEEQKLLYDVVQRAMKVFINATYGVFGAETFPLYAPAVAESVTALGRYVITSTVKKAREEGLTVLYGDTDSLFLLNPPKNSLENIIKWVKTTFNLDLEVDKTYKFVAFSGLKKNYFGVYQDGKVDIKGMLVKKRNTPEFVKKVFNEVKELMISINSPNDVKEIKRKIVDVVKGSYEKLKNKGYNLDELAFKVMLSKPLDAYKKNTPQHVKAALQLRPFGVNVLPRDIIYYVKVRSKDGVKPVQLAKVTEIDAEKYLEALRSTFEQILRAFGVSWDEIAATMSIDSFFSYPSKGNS

[3] = biological target: T3, hpol η (Homo sapiens, UniProt Q9Y253); assay: Steady-state kinetic analysis of nucleotide insertion; type: biochemical; conditions: increasing IAG-10 concentration
T3 sequence (Q9Y253 1-437): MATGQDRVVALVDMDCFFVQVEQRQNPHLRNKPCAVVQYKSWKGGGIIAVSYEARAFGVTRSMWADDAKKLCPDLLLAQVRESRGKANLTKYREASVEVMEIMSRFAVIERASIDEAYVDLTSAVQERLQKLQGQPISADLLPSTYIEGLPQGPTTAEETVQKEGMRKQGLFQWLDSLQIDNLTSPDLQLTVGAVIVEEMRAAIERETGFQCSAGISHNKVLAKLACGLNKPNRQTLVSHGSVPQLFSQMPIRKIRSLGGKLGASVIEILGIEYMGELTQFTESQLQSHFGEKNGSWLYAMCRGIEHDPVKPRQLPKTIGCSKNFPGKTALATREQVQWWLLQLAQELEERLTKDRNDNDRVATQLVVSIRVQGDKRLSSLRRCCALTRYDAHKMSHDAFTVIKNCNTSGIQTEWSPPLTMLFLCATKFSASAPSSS

[4] = tested on: hpol κ-proficient HAP-1 cells; assay: Alkaline comet assay; type: cell-based, human
How it was run: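 100 000 HAP-1 cells per well, test compound 0.5 μM alone or with alkylating agent (100 μM), 1 h; DMSO control. Cells embedded in low-melting agarose (200–300 per well), lysed 1 h, alkaline unwinding (200 mM NaOH, 1 mM EDTA) 20 min RT, electrophoresis 21 V, 30 min, 4 °C, SYBR Gold stain. Read-out is % DNA in tail per cell; ≥20 cells per replicate, three biological replicates, mean ±SD.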

[5] = biological target: T3, hpol η; assay: TAMRA strand-displacement fluorescence assay of DNA polymerase activity; type: biochemical; conditions: 95% CI in parentheses
[6] = biological target: DNA pol I from Mycobacterium tuberculosis (Tb pol I) (Mycobacterium tuberculosis, UniProt P9WNU5); assay: TAMRA strand-displacement selectivity assay, A-family pol; type: biochemical; conditions: 10 μM IAG-10, 10 nM Tb pol I
Chain of DNA pol I from Mycobacterium tuberculosis (Tb pol I) (P9WNU5 whole entry): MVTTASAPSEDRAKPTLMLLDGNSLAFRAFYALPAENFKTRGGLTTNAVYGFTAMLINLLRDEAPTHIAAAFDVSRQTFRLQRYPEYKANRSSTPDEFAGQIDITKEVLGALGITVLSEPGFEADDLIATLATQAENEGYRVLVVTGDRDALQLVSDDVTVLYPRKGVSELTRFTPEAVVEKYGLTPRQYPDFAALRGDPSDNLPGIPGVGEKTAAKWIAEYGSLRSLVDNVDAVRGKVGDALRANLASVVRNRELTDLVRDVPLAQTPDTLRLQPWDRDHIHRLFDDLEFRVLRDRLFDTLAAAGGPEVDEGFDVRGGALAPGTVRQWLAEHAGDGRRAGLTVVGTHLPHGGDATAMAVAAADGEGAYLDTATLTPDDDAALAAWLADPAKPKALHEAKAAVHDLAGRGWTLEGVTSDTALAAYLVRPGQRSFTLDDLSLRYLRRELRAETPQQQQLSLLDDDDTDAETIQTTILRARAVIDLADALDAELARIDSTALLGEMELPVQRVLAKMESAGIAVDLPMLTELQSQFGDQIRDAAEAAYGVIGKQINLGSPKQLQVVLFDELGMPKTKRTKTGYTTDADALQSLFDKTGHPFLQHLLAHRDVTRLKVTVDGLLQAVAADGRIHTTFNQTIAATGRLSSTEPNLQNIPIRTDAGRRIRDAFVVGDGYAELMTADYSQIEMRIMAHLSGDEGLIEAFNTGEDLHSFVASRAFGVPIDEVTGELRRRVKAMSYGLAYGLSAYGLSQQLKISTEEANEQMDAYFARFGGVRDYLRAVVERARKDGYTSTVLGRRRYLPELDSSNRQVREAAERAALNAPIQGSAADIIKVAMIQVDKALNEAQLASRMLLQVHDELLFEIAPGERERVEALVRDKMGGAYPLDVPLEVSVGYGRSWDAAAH

[7] = tested on: hpol κ-proficient HAP-1 cells; assay: supF mutagenesis assay; type: cell-based, human; conditions: 1 μM IAG-10, 24 h
How it was run: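 HAP-1 cells at ~80% confluency (IMDM, 10% FBS) lipofected for 24 h with pSP189 supF plasmid (10 μg per 10 cm dish), ±1 μM test compound. Plasmid was unmodified or pretreated with 100 mM MMS (HEPES pH 7.5, RT, 1 h). Recovered plasmid DpnI-digested, electroporated into E. coli MBM7070, plated on ampicillin/IPTG/X-gal. Mutation frequency = white/(blue + white); ≥10 000 colonies per condition; biological triplicate, mean ±SD.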

[8] = biological target: T1, hpol κ; assay: Steady-state kinetic analysis of dTTP insertion; type: biochemical; conditions: 0.5 nM hpol κ, 25 nM DNA, varying inhibitor concentration

For `Cl.[H]/N=C(\N)NN=Cc1cn(C(=O)c2cccc3ccccc23)c2ccc(Cl)cc12` [IAG-10, (E)-2-((1-(1-naphthoyl)-5-chloro-1H-indol-3-yl)-methylene)hydrazine-1-carboximidamide hydrochloride], the “polymerase activity in presence of compound” value (“polymerase activity” for short) ([1]; 10 μM IAG-10, 25 nM hpol κ) was “only hpol κ activity was inhibited”, the “inhibition of enzyme activity in the initial screen” value ([1]; 40 μM compound, 1 nM hpol κ, 50 nM DNA, relative to DMSO control) was “greatest inhibitory action” and the IC50 ([1]; IC50, 0.1 nM hpol κ, 0.5 nM DNA, 95% CI in parentheses) was 0.72 µM. It also gave an IC50 ([1]; IC50, 0.2 nM hpol κ, 1 nM DNA, 95% CI in parentheses) of 1.1 µM, an IC50 ([1]; IC50, 0.2 nM hpol κ, 2.5 nM DNA, 95% CI in parentheses) of 1.4 µM and an IC50 ([1]; IC50, 0.5 nM hpol κ, 10 nM DNA, 95% CI in parentheses) of 8.9 µM. The IC50 ([1]; IC50, 1 nM hpol κ, 25 nM DNA, 95% CI in parentheses) was 8.9 µM, the IC50 ([1]; IC50, 1 nM hpol κ, 50 nM DNA, 100 μM dTTP, 1 mM MgCl2, 25 °C, mean n = 3) was 7.2 µM and the “specificity for hpol κ over η” value ([1]; initial reaction conditions (higher enzyme and DNA)) was ~ 2 fold. For the same molecule, the “specificity for hpol κ over η” value ([1]; lower concentrations of enzyme and DNA) was ~ 30 fold, the “polymerase activity” value [2] was “only hpol κ activity was inhibited” and the “effect on Michaelis constant” value [3] was “linear increase”. The effect on kcat [3] was “no measurable change”, the “DNA damage (% DNA in tail) compared to control” value ([4]; 0.5 μM IAG-10 alone, 1 h) was “approximately twofold” and the “DNA damage (% DNA in tail)” value ([4]; 100 μM TMZ + 0.5 μM IAG-10, compared with TMZ alone) was “increased even further”. For the same molecule, the IC50 ([5]; IC50, 0.2 nM hpol η, 2 nM DNA) was 22.5 µM, the IC50 ([5]; IC50, 1 nM hpol η, 50 nM DNA) was 14.3 µM and the “polymerase activity” value [6] was “only hpol κ activity was inhibited”. The “mutation frequency, MMS-damaged DNA over undamaged control plasmid” value [7] was “approximately twofold”, the “mutation frequency, undamaged pSP189 plasmid” value [7] was “did not change the mutation frequency” and the “effect on turnover number (kcat)” value [8] was “sharp decrease”.
